Source: ChEMBL document CHEMBL4433213, “Investigation on 2',3'-O-Substituted ATP Derivatives and Analogs as Novel P2X3 Receptor Antagonists” (ACS Med Chem Lett, 2019)

How the values were obtained:
P2X purinoceptor 1 = molecular target: T1, P2X purinoceptor 1 (Homo sapiens, UniProt P51575); test: Antagonist activity at human P2X1R transfected in human 1321N1 cells assessed as inhibition of ATP-induced calcium influx; format: cell-based
T1 sequence (P51575 whole entry): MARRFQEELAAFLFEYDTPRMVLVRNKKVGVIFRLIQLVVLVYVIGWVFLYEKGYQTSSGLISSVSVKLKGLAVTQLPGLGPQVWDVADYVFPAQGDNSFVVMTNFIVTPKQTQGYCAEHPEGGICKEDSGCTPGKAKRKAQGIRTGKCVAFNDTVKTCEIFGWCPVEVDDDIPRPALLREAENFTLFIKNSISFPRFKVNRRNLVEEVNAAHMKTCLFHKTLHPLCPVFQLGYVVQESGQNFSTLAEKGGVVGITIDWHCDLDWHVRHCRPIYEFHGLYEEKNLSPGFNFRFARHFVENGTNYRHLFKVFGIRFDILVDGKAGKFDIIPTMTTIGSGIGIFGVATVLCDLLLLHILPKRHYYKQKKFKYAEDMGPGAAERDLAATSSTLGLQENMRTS
How it was run: (§1)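 1321N1 astrocytoma cells stably expressing human P2X1, P2X2, P2X3 or P2X4 receptor. Calcium influx was induced by ATP at the EC80 for each subtype. Results are given as IC50 (μM) or % inhibition at the indicated concentration.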

[1] = molecular target: T2, P2X purinoceptor 1 (Homo sapiens) (UniProt P51575); test: Antagonist activity at human P2X1R transfected in human 1321N1 cells assessed as inhibition of ATP-induced calcium influx relative to control; format: cell-based; settings: concentration not given here; how it was run: as §1
T2 sequence (whole entry): T1 sequence (P51575 whole entry)

P2X purinoceptor 2 = molecular target: T3, P2X purinoceptor 2 (Homo sapiens, UniProt Q9UBL9); test: Antagonist activity at human P2X2R transfected in human 1321N1 cells assessed as inhibition of ATP-induced calcium influx; format: cell-based; how it was run: as §1
T3 sequence (Q9UBL9 whole entry): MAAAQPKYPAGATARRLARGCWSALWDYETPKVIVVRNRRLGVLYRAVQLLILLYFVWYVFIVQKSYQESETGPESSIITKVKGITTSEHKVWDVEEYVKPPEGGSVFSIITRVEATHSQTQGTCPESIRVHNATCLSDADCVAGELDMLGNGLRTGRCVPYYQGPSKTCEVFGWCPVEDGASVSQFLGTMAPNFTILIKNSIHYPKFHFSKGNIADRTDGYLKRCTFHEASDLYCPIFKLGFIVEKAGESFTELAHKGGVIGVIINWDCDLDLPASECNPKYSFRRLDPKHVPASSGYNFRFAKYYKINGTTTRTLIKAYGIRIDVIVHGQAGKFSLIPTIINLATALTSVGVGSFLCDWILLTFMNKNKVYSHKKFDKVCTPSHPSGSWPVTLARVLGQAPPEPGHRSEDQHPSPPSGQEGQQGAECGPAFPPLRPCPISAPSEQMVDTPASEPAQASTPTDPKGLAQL

[2] = molecular target: T4, P2X purinoceptor 2 (Homo sapiens) (UniProt Q9UBL9); test: Antagonist activity at human P2X2R transfected in human 1321N1 cells assessed as inhibition of ATP-induced calcium influx relative to control; format: cell-based; settings: concentration not given here; how it was run: as §1
T4 sequence (whole entry): T3 sequence (Q9UBL9 whole entry)

P2X purinoceptor 3 [3] = molecular target: T5, P2X purinoceptor 3 (Homo sapiens, UniProt P56373); test: Antagonist activity at human P2X3R transfected in human 1321N1 cells assessed as inhibition of ATP-induced calcium influx; format: cell-based; how it was run: as §1
T5 sequence (P56373 whole entry): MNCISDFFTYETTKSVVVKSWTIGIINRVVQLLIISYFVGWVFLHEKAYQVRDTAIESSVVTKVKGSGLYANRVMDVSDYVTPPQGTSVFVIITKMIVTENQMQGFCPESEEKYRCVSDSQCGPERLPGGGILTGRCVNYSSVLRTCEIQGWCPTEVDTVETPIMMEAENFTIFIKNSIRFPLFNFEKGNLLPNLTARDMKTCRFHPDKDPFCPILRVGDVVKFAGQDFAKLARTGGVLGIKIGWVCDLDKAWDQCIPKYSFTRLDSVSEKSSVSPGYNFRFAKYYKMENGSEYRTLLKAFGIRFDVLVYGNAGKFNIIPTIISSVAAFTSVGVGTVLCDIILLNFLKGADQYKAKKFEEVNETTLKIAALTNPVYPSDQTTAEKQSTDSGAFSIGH

[4] = molecular target: T6, P2X purinoceptor 3 (Homo sapiens) (UniProt P56373); test: Antagonist activity at human P2X3R transfected in human 1321N1 cells assessed as inhibition of ATP-induced calcium influx relative to control; format: cell-based; settings: concentration not given here; how it was run: as §1
T6 sequence (whole entry): T5 sequence (P56373 whole entry)

P2X purinoceptor 4 = molecular target: T7, P2X purinoceptor 4 (Homo sapiens, UniProt Q99571); test: Antagonist activity at human P2X4R transfected in human 1321N1 cells assessed as inhibition of ATP-induced calcium influx; format: cell-based; how it was run: as §1
T7 sequence (Q99571 whole entry): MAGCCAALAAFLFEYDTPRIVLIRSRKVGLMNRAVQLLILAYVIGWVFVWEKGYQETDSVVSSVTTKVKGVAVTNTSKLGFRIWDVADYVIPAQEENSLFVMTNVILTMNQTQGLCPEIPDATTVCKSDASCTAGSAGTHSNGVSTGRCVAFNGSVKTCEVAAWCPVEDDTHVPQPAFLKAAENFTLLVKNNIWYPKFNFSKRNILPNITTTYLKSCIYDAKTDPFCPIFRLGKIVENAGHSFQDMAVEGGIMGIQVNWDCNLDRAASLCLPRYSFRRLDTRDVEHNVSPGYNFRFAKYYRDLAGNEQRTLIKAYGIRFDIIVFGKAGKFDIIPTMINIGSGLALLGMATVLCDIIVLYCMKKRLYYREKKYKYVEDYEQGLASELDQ

[5] = molecular target: T8, P2X purinoceptor 4 (Homo sapiens) (UniProt Q99571); test: Antagonist activity at human P2X4R transfected in human 1321N1 cells assessed as inhibition of ATP-induced calcium influx relative to control; format: cell-based; settings: concentration not given here; how it was run: as §1
T8 sequence (whole entry): T7 sequence (Q99571 whole entry)

P2X purinoceptor 7 = molecular target: T9, P2X purinoceptor 7 (Homo sapiens, UniProt Q99572); test: Antagonist activity at human P2X7R transfected in human 1321N1 cells assessed as inhibition of Bz-ATP-induced calcium influx; format: cell-based
T9 sequence (Q99572 whole entry): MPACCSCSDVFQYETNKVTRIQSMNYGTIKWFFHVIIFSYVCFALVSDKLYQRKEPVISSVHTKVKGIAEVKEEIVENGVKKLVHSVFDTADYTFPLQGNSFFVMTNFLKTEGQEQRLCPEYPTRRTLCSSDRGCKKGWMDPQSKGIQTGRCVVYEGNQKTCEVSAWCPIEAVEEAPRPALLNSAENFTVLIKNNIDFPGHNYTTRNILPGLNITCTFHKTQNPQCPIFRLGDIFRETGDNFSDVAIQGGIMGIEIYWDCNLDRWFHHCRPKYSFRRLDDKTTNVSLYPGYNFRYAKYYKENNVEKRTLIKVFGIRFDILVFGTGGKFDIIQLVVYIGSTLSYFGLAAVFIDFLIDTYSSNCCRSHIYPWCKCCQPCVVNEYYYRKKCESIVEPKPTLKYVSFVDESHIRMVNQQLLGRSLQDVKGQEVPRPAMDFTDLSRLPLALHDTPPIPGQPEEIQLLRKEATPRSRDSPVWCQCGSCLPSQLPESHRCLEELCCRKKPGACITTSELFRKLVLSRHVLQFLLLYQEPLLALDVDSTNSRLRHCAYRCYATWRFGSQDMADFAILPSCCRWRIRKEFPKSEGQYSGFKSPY

[6] = molecular target: T10, P2X purinoceptor 7 (Homo sapiens) (UniProt Q99572); test: Antagonist activity at human P2X7R transfected in human 1321N1 cells assessed as inhibition of Bz-ATP-induced calcium influx relative to control; format: cell-based; settings: concentration not given here
T10 sequence (whole entry): T9 sequence (Q99572 whole entry)

P2X purinoceptor 3 [7] = molecular target: T11, P2X purinoceptor 3 (Mus musculus, UniProt Q3UR32); test: Antagonist activity at P2X3R in mouse TG sensory neurons assessed as inhibition of P2X3R agonist alpha,beta-meATP-induced current at -65 mV holding potential by whole cell voltage clamp method
T11 sequence (Q3UR32 whole entry): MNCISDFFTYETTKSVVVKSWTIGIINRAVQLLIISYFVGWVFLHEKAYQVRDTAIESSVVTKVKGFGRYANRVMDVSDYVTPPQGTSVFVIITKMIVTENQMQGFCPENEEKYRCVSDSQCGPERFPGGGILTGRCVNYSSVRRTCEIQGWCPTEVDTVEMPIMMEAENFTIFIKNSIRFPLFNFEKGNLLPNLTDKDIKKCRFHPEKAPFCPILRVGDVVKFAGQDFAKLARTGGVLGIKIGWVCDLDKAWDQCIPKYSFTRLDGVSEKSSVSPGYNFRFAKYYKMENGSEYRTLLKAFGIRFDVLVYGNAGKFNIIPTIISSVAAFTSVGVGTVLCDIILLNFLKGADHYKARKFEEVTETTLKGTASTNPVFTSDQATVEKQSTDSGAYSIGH
How it was run: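 Mouse trigeminal sensory neurons were recorded by whole-cell patch clamp. Test compound (0.001–10 μM) was applied before 10 μM α,β-meATP, and inhibition of the agonist-evoked P2X3 current was measured. IC50 was taken from concentration–inhibition curves. N = 5–6 cells.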

Homo sapiens [8] = species: Homo sapiens; test: Selectivity ratio of IC50 for human P2X4R transfected in human […] 1321N1 cells to IC50 for human transfected in human 1321N1 cells; format: cell-based
Homo sapiens [9] = species: Homo sapiens; test: Selectivity ratio of IC50 for human P2X7R transfected in human […] 1321N1 cells to IC50 for human transfected in human 1321N1 cells; format: cell-based
Homo sapiens [10] = species: Homo sapiens; test: Selectivity ratio of IC50 for human P2X1R transfected in human […] 1321N1 cells to IC50 for human transfected in human 1321N1 cells; format: cell-based

Row | SMILES | IC50 (P2X purinoceptor 1) [µM] | inhibition [1] [%] | IC50 (P2X purinoceptor 2) [µM] | inhibition [2] [%] | IC50 (P2X purinoceptor 3 [3]) [µM] | inhibition [4] [%] | IC50 (P2X purinoceptor 4) [µM] | inhibition [5] [%] | IC50 (P2X purinoceptor 7) [µM] | inhibition [6] [%] | IC50 (P2X purinoceptor 3 [7]) [nM] | Ratio IC50 (Homo sapiens [8]) | Ratio IC50 (Homo sapiens [9]) | Ratio IC50 (Homo sapiens [10])
1 | CC1(C)O[C@@H]2[C@H](O1)[C@@H](C(=O)N[C@@H](CCC(=O)O)C(=O)O)O[C@H]2n1cnc2c(N)ncnc21 | > 100 | 21 | > 100 | 6 | > 100 | 15 | > 100 | -6 | > 30 | -9 | – | – | – | –
2 | Nc1ncnc2c1ncn2[C@@H]1O[C@H](COP(=O)(O)OP(=O)(O)OP(=O)(O)O)[C@H]2O[C@H](c3ccccc3)O[C@H]21 | > 100 | 27 | > 100 | 16 | 5.83 | – | 12.4 | – | > 100 | 21 | 211 | – | – | –

Now from value to compound, other results behind:

Row | IC50 (P2X purinoceptor 1) [µM] | inhibition [1] [%] | IC50 (P2X purinoceptor 2) [µM] | inhibition [2] [%] | IC50 (P2X purinoceptor 3 [3]) [µM] | inhibition [4] [%] | IC50 (P2X purinoceptor 4) [µM] | inhibition [5] [%] | IC50 (P2X purinoceptor 7) [µM] | inhibition [6] [%] | IC50 (P2X purinoceptor 3 [7]) [nM] | SMILES | Ratio IC50 (Homo sapiens [8]) | Ratio IC50 (Homo sapiens [9]) | Ratio IC50 (Homo sapiens [10])
3 | ≥ 10 | 44 | > 100 | 18 | 0.611 | – | 11 | – | 8.53 | – | 81 | Nc1ncnc2c1ncn2[C@@H]1O[C@H](COP(=O)(O)OP(=O)(O)OP(=O)(O)O)[C@H]2O[C@@H](c3ccccc3)O[C@H]21 | 14 | 18 | –
4 | > 10 | 13 | > 10 | 30 | ≥ 100 | 56 | > 30 | 35 | > 30 | – | – | CC1(C)O[C@@H]2[C@H](O1)[C@@H](COC(=O)c1cc(C(=O)O)c(C(=O)O)cc1C(=O)O)O[C@H]2n1cnc2c(N)ncnc21 | – | – | –
5 | 8.06 | – | > 100 | 20 | 0.883 | – | 29.6 | – | > 100 | 30 | 83 | Nc1ncnc2c1ncn2[C@@H]1O[C@H](COP(=O)(O)OP(=O)(O)OP(=O)(O)O)[C@H]2OC3(CCCCC3)O[C@H]21 | – | – | 10
